Beta cell apopt: blocks beta cell apoptosis; INS-1E cytokine-induced death, ATP luminescence, 48 h; percent of positive-control rescue, neutral wells zero; protection from apoptosis, % (concentration not given with the values); actives 0.8% (n = 300,000);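 active means Every replicate reaches about 75%, or at least half do and their mean reaches it too, limit read from the data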;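 further: 0% = cytokine-treated negative control wells and 100% = positive control rescue; higher means more ATP so stronger rescue from cytokine killing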
UPR CHOP act: activators of apoptotic arm of unfolded protein response (CHOP); CHO-CHOP luciferase reporter, UPR activation, luminescence; percent of tunicamycin response over DMSO baseline; activation, % at 10 µM; actives 0.34% (n = 330,000); AID 449763;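 active means at 10 µM dose, activation of 40% or more, normalized to positive control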;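 further: 100% = tunicamycin at 10 µg/mL and 0% = DMSO alone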
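Test system: CHO-CHOP cells, stable luciferase reporter of PERK-eIF2a-CHOP signalling | Quantity: 500 CHO-CHOP cells per well | Buffer or medium: F12 plus 10% serum | Compound dosing: 10 µM single point, 0.5% DMSO | Schedule: 6 h compound treatment, 37 °C | Signal: Luciferase luminescence | Control set: Tunicamycin high control, DMSO low control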
Mdm2-MdmX inh: inhibitors of human Mdm2/MdmX interaction | O15151+Q00987 | SaOS-2 split-luciferase Mdm2/MdmX complementation, luminescence | inhibition, % at 8 µM | actives 3% (n = 330,000);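 active means inhibition of at least 50% at 8 µM in the primary screen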
CSC inhib: blocks cancer stem cells; AID 2717; inhibition, % at 7.5 µM; cancer stem cell-like cells viability, luminescence; actives 1.1% (n = 300,000); in the data active means inhibition above about 75%; tested in HMLE shEcad cells
XBP1 UPR activ: adaptive UPR (XBP1) activation. CHO-XBP1 luciferase reporter, IRE1-XBP1 UPR activation, luminescence; percent of tunicamycin response, DMSO as zero. activation, % at 20 µM. actives 0.33% (n = 330,000);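 active means versus positive control, 20 µM dose yields 30% or more activation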;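 further: 100% = tunicamycin at 10 µg/mL and 0% = DMSO only wells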
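Signal: luciferase luminescence; Assay system: CHO-XBP1 luciferase reporter cells; Amount: one thousand reporter cells per well; Dosing: 20 µM single concentration, DMSO 1%; Benchmarks: high control tunicamycin 10 µg/mL final, low control DMSO vehicle only; Schedule: 6 h compound exposure at 37 °C, 5% CO2; Evaluation: percent activation relative to tunicamycin reference.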
T cruzi repl: blocks replication of Trypanosoma cruzi; T. cruzi beta-gal in NIH3T3, luminescence, 90 h; inhibition, % (no concentration beside the values); actives 1.4% (n = 300,000); AID 1885;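 active means mean inhibition across valid replicates above about 55%, limit read from the data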;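 further: signal also drops with host cell toxicity which is not excluded here; 0% = plate median of DMSO wells and 100% = zero luminescence signal; higher percent means less beta-gal luminescence so fewer parasites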
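System: Mouse NIH/3T3 fibroblasts infected with β-gal-expressing T. cruzi Tulahuen C4 | Quantity: NIH/3T3 cells, 5,000 per well | Reagent: 5000 reporter trypomastigotes per well | Dosing: Compound pinned at 50 nL/well, DMSO | Schedule: 3 h host attachment, then at least 90 h co-culture | Detection: GalScreen luminescence, 60 min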
* marks the source's active call; other numbers are inactive results; x = no result shown. Shown are actives, neighbours in structure and some others; about 5% of the full set was active somewhere.

SMILES	Beta cell apopt	UPR CHOP act	Mdm2-MdmX inh	CSC inhib	XBP1 UPR activ	T cruzi repl
CCOC(=O)C(NC(=O)C(Cc1ccc(N(CCCl)CCCl)cc1)NC(C)=O)C(C)C (centres undefined)	38	-1	28	44	1	-8
[N-]=[N+]=NCCN1CCC(O)CCC1=O (centres undefined)	-5	-2	9	0	-1	-5
Cc1ccsc1C(=O)C1CCCN(Cc2c(C)nn(C(C)C)c2C)C1 (centres undefined)	3	0	-1	x	0	62*
CC1CCCN(c2ccc(C(=O)N3CCC4(CC3)OCCO4)cc2[N+](=O)[O-])C1 (centres undefined)	-27	0	0	116*	-1	12
CCCc1nc2ccc(Br)cc2c(=O)n1-c1ccc([N+](=O)[O-])c(C(F)(F)F)c1	99*	-2	37	127*	0	56*
CN1C(=O)C(=Cc2ccccc2OCc2ccccc2Cl)C(=O)N(C)C1=O	-9	1	13	19	2	-4
CC(C)(C#CCCCCC#CC(C)(C)[N+](C)(C)C)[N+](C)(C)C	-8	0	13	-23	3	-3
Cc1ccsc1C(=O)C1CCCN(Cc2ccc(-n3cccn3)cc2)C1 (centres undefined)	-5	0	-13	-5	1	61*
COc1cc(O)cc2c1cc([N+](=O)[O-])c1c(C(=O)O)cc3c(c12)OCO3	x	-1	17	x	-4	x
Nc1ccc(N2CCN(Cc3ccccc3Cl)CC2)c(Cl)c1	1	2	-24	79*	-1	9
CCCn1ncc(CN2CCCC(C(=O)c3cccc(OC)c3)C2)c1C (centres undefined)	-7	-1	8	3	-3	68*
c1ccc(-c2nnc(C3CC(c4cccnc4)=NO3)o2)cc1 (centres undefined)	1	2	18	-6	-1	-16
O=C1NC(=O)N(c2ccccc2)C(=O)/C1=C/c1coc2ccc(O)cc2c1=O	-6	1	22	-1	-1	10
Cc1ccsc1C(=O)C1CCCN(Cc2cnc(N3CCCC3)s2)C1 (centres undefined)	0	-1	24	10	-2	63*
CN(Cc1c[nH]c2ccccc12)C1CCCCC1	102*	29	5	-14	17	82*
Cc1noc(C)c1CC(=O)N1CCCC(N2CCN(c3ccccc3F)CC2)C1 (centres undefined)	-1	1	6	-3	-2	-2
COC(=O)C1=C(c2cccc(C#N)c2)C[C@@H]2CC[C@H]1N2C(=O)NC1Cc2ccccc2C1	2	-1	-2	84*	-1	x
CCN(CC)C(=O)c1ccc(NC(=O)COc2ccc(-c3nn(C)c(=O)c4ccccc34)cc2)cc1	1	-1	40	2	-2	20
c1ccc2oc(N3CCNCC3)nc2c1	1	6	26	10	-1	2
FC(F)(F)c1ccc(CNCCc2ccc3c(c2)OCO3)cc1	-9	-1	8	41	1	55*
CCCCCn1c(=O)c(C(=O)Nc2nc3ccccc3[nH]2)c(O)c2ccccc21	80*	16	21	8	16	-33
COc1ccc(C2=NS(=O)(=O)N(C)C(C(=O)N3CCC4(CC3)OCCO4)=C2)cc1OC	5	0	15	-8	-2	8
Cc1ccc(CN2CCCC(C(=O)c3sccc3C)C2)o1 (centres undefined)	-3	1	-28	-9	-3	66*
c1ccc2c(CNC3CCCCC3)c[nH]c2c1	115*	3	-7	2	1	16
COC(=O)C1=C(c2ccc(F)cc2OCc2ccccc2)C[C@@H]2CC[C@H]1N2C(=O)NCc1ccc(N(C)C)cc1	-5	2	45	18	-2	x
O=S(=O)(c1ccc(Cl)cc1)N1CCCCC1c1cccnc1 (centres undefined)	-4	2	20	-3	-2	71*
CN(N)N=Nc1nc2c([nH]1)c(=O)n(C)c(=O)n2C	-2	-1	3	-3	0	-23
Cc1ccc(-c2nc3ccccc3c(=O)n2-c2ccncc2)cc1	-2	1	-8	-3	-1	6

Compound activity (PubChem BioAssay)
